How the values were obtained:
C4-2 cells = test: MTS cell proliferation assay of in vitro cytotoxicity; assay type: cell-based; settings: Homo sapiens, C4-2, 72 h, read-out: half minimal inhibitory concentration (IC50)
Procedure, shortened: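 AR-positive human prostate cancer C4-2 cells exposed for 72 hours to individual flavonoids or to a defined three-flavonoid mixture (molar ratio 1:1:2) across graded concentrations. Viability read by MTS cell proliferation assay; IC50 taken from the dose-effect curves. Data represent three or more independent experiments.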

[1] = Pharmacokinetics and bioavailability of ProFine ingredients; assay type: in vivo, Sprague-Dawley rats; settings: ProFine 100 mg/kg oral gavage, rat plasma
rats = settings: cited from earlier work
humans = settings: up to 1000 mg daily for several months; cited from earlier work

Row | SMILES | IC50 (C4-2 cells) | maximum plasma concentration [1] | acute oral toxicity (LD50) (rats) | adverse effects of human daily intakes (humans)
1 | O=c1cc(-c2ccc(O)c(O)c2)oc2cc(O)cc(O)c12 [luteolin] | 114 µM | 0.44 µM | > 5000 mg/kg | 
2 | O=c1c(O)c(-c2ccc(O)c(O)c2)oc2cc(O)cc(O)c12 [quercetin] |  |  |  | no adverse effects

— paper PMC6034581 (Neoplasia (New York, N.Y.), 2018)
